Screens deposited in PubChem BioAssay by Johns Hopkins Ion Channel Center.
Shown are actives, neighbours in structure and some others; about 3.7% of the full set was active somewhere.
Kir21 inh: inhibitors of mouse Kir2.1 inward-rectifier potassium channel | HEK293-Kir2.1, FluxOR thallium flux fluorescence; active compounds read low | actives 0.85% (n = 310,000) | B-score at 10 µM | AID 1672, 2009;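 active means fluorescence ratio B-score at or below minus 3 SD of library scores, with starting-brightness B-score within 2 SD, cut at about -4.2 in these data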;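 further: channel flux triggered by added potassium and thallium sulfate stimulus; B-score of peak minus minimum fluorescence over baseline after thallium stimulus; more negative B-score means stronger Kir2.1 block with less thallium influx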
KCNQ1 inh: inhibitors of human KCNQ1 channel, primary screen, cell-based, thallium flux, high-throughput; Potassium voltage-gated channel subfamily KQT member 1 (Homo sapiens), P51787; CHO-K1 KCNQ1, FluxOR thallium flux fluorescence; active compounds read high; actives 1.3% (n = 310,000); B-score at 10 µM;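 active means compounds whose thallium flux B-score, printed positive for inhibition, exceeds three library SD while starting fluorescence stays within three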;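 further: channel opened by potassium depolarization with thallium stimulus after 20 min compound exposure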
KCNK3 block: human KCNK3 channel inhibitors, primary screen, CHO cells, FluxOR thallium flux, B-score | Potassium channel subfamily K member 3 (Homo sapiens), O14649 | FluxOR fluorescence; active compounds read low | B-score at 10 µM | AID 602410, 2012 | actives 0.84% (n = 340,000);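 active means B-score under library mean minus 4 SD, starting fluorescence ratio at most library mean plus 5 SD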;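 further: more negative B-score means stronger inhibition of thallium flux through KCNK3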
KCNQ1 pot: potentiators or activators of KCNQ1 channel, primary screen, cell-based, thallium flux, high-throughput | CHO-K1 KCNQ1, thallium flux FluxOR fluorescence; active compounds read high | B-score at 10 µM | actives 0.35% (n = 310,000) | Potassium voltage-gated channel subfamily KQT member 1 (Homo sapiens), P51787;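 active means fluorescence ratio B-score, a plate-corrected score, at least three library SD, with initial intensity B-score within 5 SD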
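System: Stable KCNQ1 CHO-K1 line | Incubation: 90 min dye loading and 20 min compound exposure, both at room temperature | Measure: Ratio B score | Medium: Assay buffer for compound exposure, DMSO matched across wells | Compound dosing: Single-concentration screen | Probe or stimulus: K+/Tl+ depolarizing stimulus | Measured by: Kinetic FluxOR fluorescence, 10 s baseline plus 110 s post-stimulus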
KCNK9 inh: KCNK9 potassium channel inhibitors, primary screen, HEK293 cells, thallium flux | Potassium channel subfamily K member 9 (Homo sapiens), Q9NPC2 | FluxOR thallium flux fluorescence; active compounds read low | B-score at 10 µM | actives 1.2% (n = 310,000);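 active means ratio B-score over 3 SD below the library mean, with starting fluorescence within 5 SD of its mean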;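 further: negative B-score means less thallium flux so channel inhibition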
hERG protect: hERG rescue from dofetilide block, primary screen, cell-based, CHO-hERG, FluxOR thallium flux, dofetilide IC70 | dofetilide IC70 present | activation (rescue from dofetilide block), less the hit threshold, % at 10 µM | actives 0.51% (n = 310,000) | AID 1511, 2009 | Voltage-gated inwardly rectifying potassium channel KCNH2 (Homo sapiens), Q12809;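 active means activation above the mean of controls blocked by dofetilide plus 5 SD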;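 further: thallium influx through hERG after potassium depolarization seen as dye fluorescence rise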
KCNK9 inh conf: KCNK9 potassium channel inhibitors, confirmation, HEK293 cells, thallium flux, duplicate | inhibition, % at 10 µM | FluxOR thallium flux fluorescence | shares compounds with KCNK9 inh | actives 43% (n = 4,900);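 active means thallium signal inhibited by more than 5 SD of the compound-free buffer control wells, on both duplicate plates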
Kir21 sel: mouse Kir2.1 channel inhibition, confirmation, selectivity assay for KCNK9 modulator project, cell-based, HEK293, thallium flux; shares compounds with KCNK9 inh; Kir2.1 cells, FluxOR thallium flux fluorescence; inhibition, % at 10 µM; actives 4% (n = 4,900); AID 492993, 2010;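 active means thallium signal drop more than 5 SD beyond the mean of the no-compound control wells, seen in both duplicate plates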;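 further: signal is fluorescence rise after thallium addition divided by baseline fluorescence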
HEK293 Tl ctr: thallium flux in non-induced HEK293 cells, confirmation, counter-screen for KCNK9 inhibitor project, cell-based, second counter screen, non-induced KCNK9-HEK293. shares compounds with KCNK9 inh. FluxOR thallium flux. inhibition, % at 10 µM. actives 40% (n = 4,900). AID 492997, 2010;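 active means thallium signal drop beyond 5 SD of the untreated control mean, on both duplicate plates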
Each line names hits and unclear results; the compound was inactive in the other large screens (follow-up assays come after a bar, where shown).

Oc1[nH]c2ccccc2c1N=NC(=S)N1CCOCC1	KCNK9 inh -12.7 | KCNK9 inh conf 54.5% | Kir21 sel inactive | HEK293 Tl ctr 45.0%
CCOC(=O)N/N=C/c1c(C)c(C(=O)c2ccc(F)cc2)n2ccccc12	KCNK9 inh -11.4 | KCNK9 inh conf inactive | Kir21 sel inactive | HEK293 Tl ctr inactive
NC(=O)C(c1ccc(Cl)cc1)c1ncc(C(F)(F)F)cc1Cl (stereo unspecified)	none
COc1ccccc1-c1nc(C#N)c(N2CCN(c3cccc(Cl)c3)CC2)o1	KCNK9 inh -8.58 | KCNK9 inh conf 47.5% | Kir21 sel inactive | HEK293 Tl ctr inactive
CCN(CC)S(=O)(=O)c1ccc(OC)c(NC(=O)C2CC(=O)N(c3ccc(C)cc3)C2)c1 (stereo unspecified)	none
COc1ccc(-c2csc(Nc3ccccc3)[n+]2Cc2ccccc2)cc1	KCNK9 inh -9.39 | KCNK9 inh conf 45.5% | Kir21 sel inactive | HEK293 Tl ctr 27.0%
CCN1CCN(c2ccc(S(=O)(=O)N3CCOCC3)cc2NC(=O)c2ccc(Cl)s2)CC1	none
O=C(NCC(c1ccco1)N1CCN(c2ccc(F)cc2)CC1)C1CCCCC1 (stereo unspecified)	KCNK9 inh -13.7 | KCNK9 inh conf 43.5% | Kir21 sel inactive | HEK293 Tl ctr 38.5%
CCOC(=O)c1[nH]ncc1CN1CCCC(C(=O)c2cccc(OC(C)C)c2)C1 (stereo unspecified)	none
CCc1ccc(OCCCCN(C)Cc2ccccc2)cc1	Kir21 inh -6.11 | KCNK9 inh conf inactive | Kir21 sel inactive | HEK293 Tl ctr inactive
CCCCn1c(N)c(N(CC)C(=O)c2c(C)noc2C)c(=O)[nH]c1=O	none (no result: Kir21 inh, KCNQ1 inh, KCNQ1 pot, KCNK9 inh, hERG protect)
Cc1ccc(O)c(C(=O)CC(=O)c2ccc(C(C)(C)C)cc2)c1	none | KCNK9 inh conf inactive | Kir21 sel inactive | HEK293 Tl ctr inactive
CCOc1ccc(C(=O)NC(=S)Nc2ccccc2N2CCOCC2)cc1Br	none
CN1CCN(C(c2ccc(Br)cc2)c2cc(Cl)c3cccnc3c2O)CC1 (stereo unspecified)	none
Cc1ccc(CCNC(=O)CSCc2ccc(F)cc2)cc1	none | KCNK9 inh conf inactive | Kir21 sel inactive | HEK293 Tl ctr inactive
Cc1ccc(CN(C)C(=O)c2cccc(S(=O)(=O)N3CCN(Cc4ccccc4)CC3)c2)o1	none | KCNK9 inh conf inactive | Kir21 sel inactive | HEK293 Tl ctr 28%
Cc1nnc(SCC(=O)Nc2ncc(S(=O)(=O)c3ccc([N+](=O)[O-])cc3)s2)s1	none
O=C1CN(C(=O)c2ccccc2F)C(c2ccc(F)cc2)c2cc(Br)ccc2N1 (stereo unspecified)	none
COc1ccccc1C(=O)N/C(=C\c1cn(C)c2ccccc12)C(=O)N1CCCC1	none
Brc1ccccc1-c1nnc2sc(Cc3ccccc3)nn12	KCNK9 inh -15 | KCNK9 inh conf 36% | Kir21 sel inactive | HEK293 Tl ctr 26%
COC(=O)C1=C(C)N(C)C(C)=C(C(=O)OC)C1c1ccncc1	none
O=c1[nH]c(NNC(=S)NC2CCCCC2)nc2c1C1(CCCC1)Cc1ccccc1-2	KCNQ1 inh 6 | KCNK9 inh conf inactive | Kir21 sel inactive | HEK293 Tl ctr inactive
Clc1cccc(CSc2nccn2-c2ccccc2)c1	Kir21 inh -7.85 | KCNK9 inh conf inactive | Kir21 sel inactive | HEK293 Tl ctr inactive
COc1cc2nc(Nc3ccc(C)c(Cl)c3)nc(N)c2cc1OC	KCNK9 inh -16 | KCNK9 inh conf inactive | Kir21 sel inactive | HEK293 Tl ctr inactive
Cc1cc(C(=O)OC(C)C(=O)Nc2nc(-c3ccccc3)cs2)c(C)o1 (stereo unspecified)	none | KCNK9 inh conf inactive | Kir21 sel inactive | HEK293 Tl ctr inactive
C=C(C)c1cccc(C(C)(C)NC(=O)N(C)C2CCN(C)CC2)c1	none
O=C1C=CCCC1	none (no result: Kir21 inh, KCNQ1 inh, KCNQ1 pot, KCNK9 inh, hERG protect)
Cc1cc(C)c2sc(N(CCCN(C)C)C(=O)c3ccc(S(=O)(=O)N(C)C4CCCCC4)cc3)nc2c1	none | KCNK9 inh conf inactive | Kir21 sel inactive | HEK293 Tl ctr inactive
CN(Cc1ccc(Cl)s1)C(=O)CN1C(=O)N(C)C2(CCCCC2)C1=O	none (no result: Kir21 inh, KCNQ1 inh, KCNQ1 pot, KCNK9 inh, hERG protect)
Cc1cccc(NC(=O)CSc2nnc(C3CC3)n2CC2CCCO2)c1 (stereo unspecified)	none
CC(NC(=O)CCc1nc2cc(S(=O)(=O)N3CCOCC3)ccc2n1C)c1ccc(S(N)(=O)=O)cc1 (stereo unspecified)	none
O=C(COC(=O)c1ccccc1C(=O)c1ccccc1)Nc1ccc(SC(F)F)cc1	KCNK9 inh -11.7 | KCNK9 inh conf inactive | Kir21 sel inactive | HEK293 Tl ctr 31.5%
CC1c2cc3c(cc2CCN1C(=O)c1ccc(Cl)cc1)OCCCO3 (stereo unspecified)	KCNK9 inh -9.9 | KCNK9 inh conf 56.5% | Kir21 sel inactive | HEK293 Tl ctr 29.0%
COc1ccccc1CNC(c1ccccc1)c1ccccc1	none
Clc1cccc(C2CCN(Cc3nc(CC4CC4)no3)C2)c1 (stereo unspecified)	none | KCNK9 inh conf inactive | Kir21 sel inactive | HEK293 Tl ctr inactive
COc1ccc(NC(=O)c2ccc(COCC(F)(F)C(F)F)cc2)cc1OC	none
Cn1c(Sc2ccc(Cl)cc2)c(C=O)c2ccccc21	KCNQ1 inh 7, KCNK9 inh -8.2 | KCNK9 inh conf 57% | Kir21 sel inactive | HEK293 Tl ctr 46%
O=C(Nc1nc(-c2ccccc2)cs1)c1cccc(S(=O)(=O)N2CCN(Cc3ccccc3)CC2)c1	none | KCNK9 inh conf inactive | Kir21 sel inactive | HEK293 Tl ctr inactive
